The source of these data is ChEMBL document CHEMBL1124192, “Cyclopentenylcytosine. A carbocyclic nucleoside with antitumor and antiviral properties” (J Med Chem, 1988).

Converted amounts (≈) assume the structure as drawn. “And” between values parts separate entries of the source, which are not always exact repeats. Equal values may be shown once.

The test system of data set [1] is Vesicular stomatitis virus. Description: Inhibitory dose of compound required to inhibit cytopathogenic effects of vesicular stomatitis RNA virus with indiana strain in L929 cells. The format is functional. (In general: Protection from cytopathic effect is a common read-out in antiviral testing.)
Data set [2] has as its system Vesicular stomatitis virus. Description: Tested for inhibition of virus-induced cytopathogenic effect and cytotoxicity of compound against vesicular stomatitis RNA virus with indiana strain in L929 cell. Type of data set: functional.
Data set [3] can be described thus: Ratio of minimum drug concentration to ID50 of the compound (Indiana strain). The format is ADME.
Data set [4] has as its system Human alphaherpesvirus 1. Kind of data set: Dose of compound required to inhibit the herpes simplex type-1 virusE-377(TK+ ) induced cytopathogenic effects. The conditions noted are these: read-out: ID50 (the source's name). The format is functional. An outline of the steps:
(§1)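 Southern Research CPE inhibition test in Vero host cells. Confluent monolayers in 96-well plates received drug (minimum seven concentrations, cytotoxic to noncytotoxic) plus virus at 32 CCID50 per 0.1 mL, in triplicate, with cell, virus and drug-cytotoxicity controls. Incubated at 37 °C, 2% CO2. CPE scored microscopically at 3–4 days. VR = 0.1 × sum of CE-grade differences from virus control, halved for partially cytotoxic wells.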

Data set [5] concerns Human alphaherpesvirus 2. Description: Degree of inhibition of virus-induced cytopathogenic effect and the degree of cytotoxicity produced by compound against herpes simplex type-2 MS virus. Type of data set: functional. An outline of the steps:
as §1

Data set [6] has as its system Human alphaherpesvirus 2. Description: Dose of compound required to inhibit the herpes simplex type-2 MS virus induced cytopathogenic effects. The format is functional. The conditions noted are these: read-out: ID50 (the source's name). An outline of the steps:
as §1

The test system of data set [7] is Human alphaherpesvirus 1. Description: Degree of inhibition of virus-induced cytopathogenic effect and the degree of cytotoxicity produced by compound against herpes simplex type-1 virus E-377(TK+ ). Type of data set: functional. The gist of the method:
as §1

In data set [8] the test system is Japanese encephalitis virus. Kind of data set: Inhibitory dose of compound required to inhibit cytopathogenic effects of Japanese encephalitis virus with […] strain in vero cells. The format is functional. The conditions noted are these: read-out: ID50 (the source's name).
For data set [9], the system named is unidentified influenza virus. Description: Tested for inhibition of virus-induced cytopathogenic effect and cytotoxicity of compound against influenza virus with A2/Aichi/2/68 strain in MDCK cell. Type of data set: functional.
Data set [10] in a line: Ratio of minimum drug concentration to ID50 of the compound(Adems strain). Type of data set: ADME.
In data set [11] the test system is Punta Toro virus. Kind of data set: Inhibitory dose of compound required to inhibit cytopathogenic effects of Punta toro virus with adames strain in vero cells. The format is functional. As to conditions: read-out: ID50 (the source's name).
Data set [12] relates to Japanese encephalitis virus. Kind of data set: Tested for inhibition of virus-induced cytopathogenic effect and cytotoxicity of compound against Japanese encephalitis virus with […] strain in vero cell. The format is functional.
Data set [13] relates to unidentified influenza virus. Description: Inhibitory dose of compound required to inhibit cytopathogenic effects of influenza virus with A2/Aichi/2/68 strain in MDCK cells. Type of data set: functional. As to conditions: read-out: ID50 (the source's name).
For data set [14], the system named is Punta Toro virus. Description: Tested for inhibition of virus-induced cytopathogenic effect and cytotoxicity of compound against Punta toro virus with adames strain in vero cell. The format is functional.
Data set [15] has as its system Yellow fever virus. Description: Inhibitory dose of compound required to inhibit cytopathogenic effects yellow fever (virus) with Asibi strain in vero cell. Type of data set: functional. As to conditions: read-out: ID50 (the source's name).
For data set [16], the system named is Yellow fever virus. Kind of data set: Tested for inhibition of virus-induced cytopathogenic effect and cytotoxicity of compound against yellow fever (virus) with Asibi strain in vero cell. Type of data set: functional.
The subject of data set [17] is Human alphaherpesvirus 1. Description: Dose of compound required to inhibit the herpes simplex type-1 virus HF(TK- )induced cytopathogenic effects. The format is functional. The gist of the method: as §1
Data set [18] has as its system Human alphaherpesvirus 1. Kind of data set: Degree of inhibition of virus-induced cytopathogenic effect and the degree of cytotoxicity produced by compound against herpes simplex type-1 virus HF(TK- ). Type of data set: functional. An outline of the steps: as §1

In the case of `Nc1nccc2c1ncn2[C@@H]1C[C@H](CO)[C@@H](O)[C@H]1O` [3-DEAZAARISTEROMYCIN A], in data set [1], the ID50 is 4.3 µg/mL and 2 µg/mL. Besides, the Virus rating in data set [2] was 2.1 and 3. For the same compound, the Therapeutic index in data set [3] is on record as 1.6. In addition, in [3] (read-out: Therapeutic index), the selectivity ratio was found to be 2.3.
Consider `Nc1nc2c(ncn2COCCO)c(=O)[nH]1` [ACYCLOVIR], for which the IC50 stood at 0.7 µg/mL (≈ 3.11 µM) in data set [4] and 5.3 µg/mL (≈ 23.5 µM) in data set [6]. Also, the Virus rating in [5] was 4.5; in data set [7], 6.7.
Regarding `NC(=O)c1ncn([C@@H]2O[C@H](CO)[C@@H](O)[C@H]2O)n1` [RIBAVIRIN], the IC50 in data set [8] was found to be 3 µg/mL (≈ 12.3 µM); in data set [11] it was 20.1 µg/mL (≈ 82.3 µM); in data set [13] it was 18.7 µg/mL (≈ 76.6 µM). For the same compound, the results for the Virus rating in [9], in data set [12] and in [14] were 3.6, 2.4 and 1.8, respectively. Moreover, the selectivity ratio in data set [10] (read-out: Therapeutic index) was 5.
For the compound `c1c[se]cn1` [SELENAZOLE], the selectivity ratio in data set [10] (read-out: Therapeutic ratio) was found to be 1.8. In addition, the IC50 in data set [15] came to 0.6 µg/mL (≈ 4.54 µM). In data set [16], the Virus rating is 2.4.
Regarding `Nc1ncnc2c1ncn2[C@@H]1O[C@H](CO)[C@@H](O)[C@@H]1O` [VIDARABINE], the IC50 in [4] amounted to 13.6 µg/mL (≈ 50.9 µM); in [17] (Human alphaherpesvirus 1, read-out: ID50 (the source's name)), 2.1 µg/mL (≈ 7.86 µM); in [6], 49.9 µg/mL (≈ 187 µM). The ID50 in data set [17] stood at 1.9 µg/mL (≈ 7.11 µM). Further, the Virus rating in data set [5] was 1.3; in [7] it was 1.8; in data set [18], 3.3 and 2.9.
